Experimental data: paper PMC12124217 (RSC Medicinal Chemistry, 2025)

Assays:
MDA-MB-468 (EGFR+) cells = experiment: MTT cell viability assay; assay type: cell-based; conditions: neat CD, up to concentrations as high as 100 μM
Method in brief: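 MDA-MB-468 cells were treated with test compound alone or as cyclodextrin complexes, then read out by MTT. Complex stocks were made by shake-flask and passed through a 0.45 μm filter. […] Values are the mean of 10 replicates ± standard deviation.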

[1] = Phase-solubility study of tcyDTDO with BCD; assay type: physicochemical; conditions: BCD with saturated tcyDTDO, 25.0 °C
[2] = cited from earlier work
[3] = advertised; ref Millipore Sigma; cited from earlier work

For OC[C@H]1O[C@@H]2O[C@H]3[C@H](O)[C@@H](O)[C@@H](O[C@H]4[C@H](O)[C@@H](O)[C@@H](O[C@H]5[C@H](O)[C@@H](O)[C@@H](O[C@H]6[C@H](O)[C@@H](O)[C@@H](O[C@H]7[C@H](O)[C@@H](O)[C@@H](O[C@H]8[C@H](O)[C@@H](O)[C@@H](O[C@H]1[C@H](O)[C@H]2O)O[C@@H]8CO)O[C@@H]7CO)O[C@@H]6CO)O[C@@H]5CO)O[C@@H]4CO)O[C@@H]3CO [BCD, beta-cyclodextrin], the “Effect on cell viability” value (MDA-MB-468 (EGFR+) cells) is given as “did not have any significant adverse effect on cell viability”, the “Highest achievable concentration of CD in solution” value [1] is given as 4.43 mM and the “Cavity volume, literature” value [2] is given as 262 Å^3.
For CC(O)COC[C@H]1O[C@@H]2O[C@H]3[C@H](O)[C@@H](O)[C@@H](O[C@H]4[C@H](O)[C@@H](O)[C@@H](O[C@H]5[C@H](O)[C@@H](O)[C@@H](O[C@H]6[C@H](O)[C@@H](O)[C@@H](O[C@H]7[C@H](O)[C@@H](O)[C@@H](O[C@H]8[C@H](O)[C@@H](O)[C@@H](O[C@H]1[C@H](O)[C@H]2O)O[C@@H]8COCC(C)O)O[C@@H]7COCC(C)O)O[C@@H]6COCC(C)O)O[C@@H]5COCC(C)O)O[C@@H]4COCC(C)O)O[C@@H]3COCC(C)O (stereo partly drawn) [HPB, 2-hydroxypropyl-beta-cyclodextrin], the “Effect on cell viability” value (MDA-MB-468 (EGFR+) cells) is listed as “did not have any significant adverse effect on cell viability” and the Solubility in water [3] is listed as “roughly 45 g per 100 mL”.
